The source of these data is ChEMBL document CHEMBL1141182, “Selective benzopyranone and pyrimido[2,1-a]isoquinolin-4-one inhibitors of DNA-dependent protein kinase: synthesis, structure-activity studies, and radiosensitization of a human tumor cell line in vitro” (J Med Chem, 2005).

Test [1] deals with T1, Serine-protein kinase ATM (Homo sapiens, UniProt Q13315). Description: Inhibition of ATM kinase using rabbit polyclonal antisera; No inhibition observed at 100 uM. On the set-up: species or system Oryctolagus cuniculus. To be noted: target entry is the homologue from another species.
Test [2] addresses T2, Serine/threonine-protein kinase ATR (Homo sapiens, UniProt Q13535). Briefly: Inhibition of ATR kinase using rabbit polyclonal antisera; No inhibition observed at 100 uM. To be noted: target entry is the homologue from another species. On the set-up: species or system Oryctolagus cuniculus.
The target in test [3] is DNA-dependent protein kinase catalytic subunit (Homo sapiens, UniProt P78527). Briefly: Inhibition of DNA dependent protein kinase isolated from HeLa cells. The test is classed as cell-free.
The target of test [4] is Phosphatidylinositol 4,5-bisphosphate 3-kinase catalytic subunit alpha isoform (Homo sapiens, UniProt P42336). Briefly: Inhibition of Phosphatidylinositol 3-kinase. Summed up:
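PI 3-kinase assay run following a prior method, with baculovirus-derived recombinant human p110α and p85α.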

The target of test [5] is Serine/threonine-protein kinase mTOR (Homo sapiens, UniProt P42345). Description: Inhibition of mTOR protein isolated from HeLa cells. In outline: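 mTOR immunoprecipitated from HeLa cell cytoplasmic extract. Activity measured following a prior method, with recombinant PHAS-1 as substrate.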
Test [6] addresses T1, Serine-protein kinase ATM. Briefly: Inhibition of ATM kinase using rabbit polyclonal antisera. Set-up: species or system Oryctolagus cuniculus. To be noted: target entry is the homologue from another species. In outline: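 ATM kinase activity assayed following a previously published method, using rabbit polyclonal antisera raised against the COOH-terminal 400 amino acids of ATM.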

Test [7] has as its target T2, Serine/threonine-protein kinase ATR. Briefly: Inhibition of ATR kinase using rabbit polyclonal antisera. On the set-up: species or system Oryctolagus cuniculus. The conditions noted are these: target entry is the homologue from another species. Summed up:
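ATR kinase activity measured following earlier published methods, using antisera raised against ATR amino acids 400–480.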

T1 sequence (Q13315 whole entry): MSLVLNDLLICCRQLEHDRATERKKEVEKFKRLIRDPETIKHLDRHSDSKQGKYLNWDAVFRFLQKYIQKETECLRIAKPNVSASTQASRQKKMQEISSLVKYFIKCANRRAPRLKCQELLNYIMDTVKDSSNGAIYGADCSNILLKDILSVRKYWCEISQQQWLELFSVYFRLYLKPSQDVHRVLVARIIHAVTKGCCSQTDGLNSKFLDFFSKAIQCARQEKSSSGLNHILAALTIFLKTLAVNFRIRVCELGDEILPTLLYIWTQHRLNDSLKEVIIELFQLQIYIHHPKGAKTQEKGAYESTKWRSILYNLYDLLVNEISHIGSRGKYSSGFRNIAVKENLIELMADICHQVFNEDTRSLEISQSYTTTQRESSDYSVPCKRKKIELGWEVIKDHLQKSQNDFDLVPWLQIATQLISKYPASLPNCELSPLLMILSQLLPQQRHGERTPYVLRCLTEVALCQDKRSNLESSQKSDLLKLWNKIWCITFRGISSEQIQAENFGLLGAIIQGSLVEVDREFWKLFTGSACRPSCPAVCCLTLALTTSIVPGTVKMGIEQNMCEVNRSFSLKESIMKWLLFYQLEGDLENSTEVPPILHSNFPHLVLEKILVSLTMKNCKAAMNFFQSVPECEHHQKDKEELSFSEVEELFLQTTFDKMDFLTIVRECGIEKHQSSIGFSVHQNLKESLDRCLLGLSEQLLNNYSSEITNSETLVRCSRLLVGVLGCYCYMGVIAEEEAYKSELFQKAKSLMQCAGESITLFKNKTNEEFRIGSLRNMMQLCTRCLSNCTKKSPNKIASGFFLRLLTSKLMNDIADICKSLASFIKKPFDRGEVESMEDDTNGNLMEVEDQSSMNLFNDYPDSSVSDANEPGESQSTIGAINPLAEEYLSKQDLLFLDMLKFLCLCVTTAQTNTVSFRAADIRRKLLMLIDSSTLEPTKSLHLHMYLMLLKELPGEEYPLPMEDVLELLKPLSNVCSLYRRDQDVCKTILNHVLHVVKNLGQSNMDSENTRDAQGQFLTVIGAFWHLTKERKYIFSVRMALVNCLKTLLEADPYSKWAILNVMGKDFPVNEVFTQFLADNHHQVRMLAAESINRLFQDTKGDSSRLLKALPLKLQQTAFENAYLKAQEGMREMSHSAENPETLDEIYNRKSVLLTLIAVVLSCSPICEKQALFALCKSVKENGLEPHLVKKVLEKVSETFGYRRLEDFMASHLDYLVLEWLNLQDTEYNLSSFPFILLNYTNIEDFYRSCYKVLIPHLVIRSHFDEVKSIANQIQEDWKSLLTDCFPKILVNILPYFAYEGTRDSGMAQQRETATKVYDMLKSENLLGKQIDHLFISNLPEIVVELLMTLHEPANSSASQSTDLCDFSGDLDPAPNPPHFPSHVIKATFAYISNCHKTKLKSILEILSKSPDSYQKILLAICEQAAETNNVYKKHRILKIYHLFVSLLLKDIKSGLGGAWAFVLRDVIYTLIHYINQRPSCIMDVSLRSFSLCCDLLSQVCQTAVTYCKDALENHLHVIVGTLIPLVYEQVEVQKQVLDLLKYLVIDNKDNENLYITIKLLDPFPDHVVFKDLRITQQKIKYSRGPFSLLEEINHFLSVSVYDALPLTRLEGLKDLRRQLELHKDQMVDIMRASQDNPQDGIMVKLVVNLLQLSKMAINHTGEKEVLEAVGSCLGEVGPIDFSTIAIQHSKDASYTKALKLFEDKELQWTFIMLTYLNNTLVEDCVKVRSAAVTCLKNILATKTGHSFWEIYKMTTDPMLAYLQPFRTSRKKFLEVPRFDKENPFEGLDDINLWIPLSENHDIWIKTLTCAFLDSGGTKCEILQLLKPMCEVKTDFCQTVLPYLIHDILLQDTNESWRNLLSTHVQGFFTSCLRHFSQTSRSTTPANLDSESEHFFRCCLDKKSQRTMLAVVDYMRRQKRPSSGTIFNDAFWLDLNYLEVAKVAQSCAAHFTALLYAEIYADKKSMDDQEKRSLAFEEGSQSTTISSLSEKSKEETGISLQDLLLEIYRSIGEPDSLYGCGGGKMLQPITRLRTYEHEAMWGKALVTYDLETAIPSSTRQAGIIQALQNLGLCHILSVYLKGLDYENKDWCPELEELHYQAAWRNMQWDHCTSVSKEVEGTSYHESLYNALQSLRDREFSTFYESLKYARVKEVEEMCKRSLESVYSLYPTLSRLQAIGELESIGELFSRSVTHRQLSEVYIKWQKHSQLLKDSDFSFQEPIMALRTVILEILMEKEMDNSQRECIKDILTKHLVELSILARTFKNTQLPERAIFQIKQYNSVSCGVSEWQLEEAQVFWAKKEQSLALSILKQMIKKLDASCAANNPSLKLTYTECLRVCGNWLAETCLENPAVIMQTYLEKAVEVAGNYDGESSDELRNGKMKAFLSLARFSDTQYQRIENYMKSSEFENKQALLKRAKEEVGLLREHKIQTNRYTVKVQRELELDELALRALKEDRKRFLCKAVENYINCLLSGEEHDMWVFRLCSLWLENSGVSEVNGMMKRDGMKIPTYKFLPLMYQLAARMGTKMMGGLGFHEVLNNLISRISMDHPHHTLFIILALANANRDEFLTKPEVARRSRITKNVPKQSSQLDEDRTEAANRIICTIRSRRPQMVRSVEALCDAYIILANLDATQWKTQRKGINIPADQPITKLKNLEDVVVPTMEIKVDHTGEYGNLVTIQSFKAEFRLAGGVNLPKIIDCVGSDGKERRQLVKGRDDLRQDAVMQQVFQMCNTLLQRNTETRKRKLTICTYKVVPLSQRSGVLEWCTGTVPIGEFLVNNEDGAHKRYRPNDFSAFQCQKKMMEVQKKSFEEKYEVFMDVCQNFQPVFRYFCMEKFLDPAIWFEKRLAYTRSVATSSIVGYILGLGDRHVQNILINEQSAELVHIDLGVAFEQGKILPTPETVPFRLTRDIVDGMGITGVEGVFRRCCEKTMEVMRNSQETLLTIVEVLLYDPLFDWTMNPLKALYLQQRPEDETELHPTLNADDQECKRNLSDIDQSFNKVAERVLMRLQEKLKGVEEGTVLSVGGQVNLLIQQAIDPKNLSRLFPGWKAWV
Chain of Phosphatidylinositol 4,5-bisphosphate 3-kinase catalytic subunit alpha isoform (P42336 whole entry, canonical isoform): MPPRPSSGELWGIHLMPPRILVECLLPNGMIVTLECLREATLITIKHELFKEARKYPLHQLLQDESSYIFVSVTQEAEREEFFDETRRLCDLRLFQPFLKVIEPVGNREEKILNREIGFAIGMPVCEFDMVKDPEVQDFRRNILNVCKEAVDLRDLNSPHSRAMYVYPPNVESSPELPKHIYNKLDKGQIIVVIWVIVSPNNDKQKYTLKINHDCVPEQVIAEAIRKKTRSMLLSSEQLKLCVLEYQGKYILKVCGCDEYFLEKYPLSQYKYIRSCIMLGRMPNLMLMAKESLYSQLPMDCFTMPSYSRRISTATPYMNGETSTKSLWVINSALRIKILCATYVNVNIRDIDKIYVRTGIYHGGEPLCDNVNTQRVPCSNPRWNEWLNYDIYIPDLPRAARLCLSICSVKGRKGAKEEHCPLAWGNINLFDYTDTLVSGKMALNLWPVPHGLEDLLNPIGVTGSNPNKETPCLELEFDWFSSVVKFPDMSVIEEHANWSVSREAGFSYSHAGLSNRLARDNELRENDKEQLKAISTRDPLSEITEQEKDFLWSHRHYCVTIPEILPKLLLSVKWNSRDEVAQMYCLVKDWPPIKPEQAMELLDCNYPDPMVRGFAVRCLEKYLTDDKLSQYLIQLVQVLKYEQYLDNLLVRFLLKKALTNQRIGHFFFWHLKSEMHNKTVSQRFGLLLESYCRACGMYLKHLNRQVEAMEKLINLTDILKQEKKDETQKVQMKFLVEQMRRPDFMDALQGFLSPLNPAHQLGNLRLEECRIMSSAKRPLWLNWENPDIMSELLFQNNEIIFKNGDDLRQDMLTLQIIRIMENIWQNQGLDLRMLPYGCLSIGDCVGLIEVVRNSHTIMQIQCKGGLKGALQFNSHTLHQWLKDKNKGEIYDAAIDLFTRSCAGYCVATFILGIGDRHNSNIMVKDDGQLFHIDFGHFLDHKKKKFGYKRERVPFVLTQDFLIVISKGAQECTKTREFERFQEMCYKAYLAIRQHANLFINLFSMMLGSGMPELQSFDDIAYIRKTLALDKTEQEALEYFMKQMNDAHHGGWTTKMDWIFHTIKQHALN

On to `O=c1cc(N2CCOCC2)oc2c1ccc1ccccc12`, for which the IC50 in test [1] and in test [2] was greater than 100 µM throughout.
Take `O=c1cc(-c2ccccc2Cl)oc2c1ccc1ccccc12`: in test [3], the IC50 (in general, the concentration at which inhibition is half-maximal) is greater than 10 µM.
Still for that read-out and setting: then `COc1ccc2c(=O)cc(N3CCOCC3)oc2c1`, with 0.95 µM; and `COc1ccc2oc(=O)cc(N3CCOCC3)c2c1`, with 1.75 µM; and `Nc1cccc(-c2cc(=O)c3ccc4ccccc4c3o2)c1`, with greater than 10 µM.
Still for that read-out and setting: then `CC(C)(C)c1ccc(-c2cc(=O)c3ccc4ccccc4c3o2)cc1`, with greater than 10 µM; and `O=c1cc(N2CCOCC2)oc2cc3ccccc3cc12`, with 0.39 µM; and `O=c1cc(N2CCC(O)C2)oc2c1ccc1ccccc12` (stereo not given), with 9.27 µM.
`O=c1cc(N2CCSCC2)oc2c(-c3ccccc3)cccc12`: the half-maximal inhibitory concentration (IC50) is 1.61 µM in test [3] and greater than 100 µM in test [4].
Compound `C#CCCN(C)c1cc(=O)n2ccc3ccccc3c2n1` displayed an IC50 in test [3] greater than 10 µM.
On to `O=c1cc(N2CCCCC2)oc2c(-c3ccccc3)cccc12`, for which the IC50 in test [3] was 4.67 µM; in test [4] it was greater than 100 µM.
In test [3], `O=c1cc(N2CCCCC2)c2ccccc2o1` displayed an IC50 of 8.81 µM.
On the same count and under the same terms, then `CC1(C)CN(c2cc(=O)n3ccc4ccccc4c3n2)CCO1`, with 6.71 µM; and `S=c1cc(N2CCOCC2)oc2c1ccc1ccccc12`, with 0.26 µM.
On the same count and under the same terms, then `CC1(C)CN(c2cc(=O)c3ccc4ccccc4c3o2)CCO1`, with 3.52 µM.
Same read-out and setting: then `COc1cccc2c(N3CCOCC3)cc(=O)oc12`, with 10.9 µM; and `C[C@@H]1CN(c2cc(=O)n3ccc4ccccc4c3n2)C[C@H](C)O1`, with 3.25 µM.
The compound `O=c1cc(-c2cccc([N+](=O)[O-])c2)oc2c1ccc1ccccc12` showed an IC50 in test [3] greater than 10 µM.
Consider `O=c1cc(NCCO)nc2c3ccccc3ccn12`, for which, in test [3], the IC50 is greater than 10 µM.
Compound `COc1ccc2c(N3CCOCC3)cc(=O)oc2c1` registered an IC50 in test [3] of 11.3 µM.
`O=c1cc(N2CCOCC2)c2cc3ccccc3cc2o1` showed an IC50 in test [3] of 3.24 µM.
The same measure, in the same setting: under `O=c1cc(N2CCOc3ccccc32)oc2c1ccc1ccccc12` stands greater than 10 µM; under `O=c1cc(-c2cccnc2)oc2c1ccc1ccccc12`, 1.92 µM.
Still for that read-out and setting: under `O=c1cc(-c2ccncc2)oc2c1ccc1ccccc12` stands greater than 10 µM.
Still for that read-out and setting: under `O=c1cc(NCC(O)CO)nc2c3ccccc3ccn12` (stereo not given) stands 8.46 µM; under `CC(O)CNc1cc(=O)n2ccc3ccccc3c2n1` (stereo not given), greater than 10 µM; under `O=c1cc(N2CCOCC2)c2c(ccc3ccccc32)o1`, 1.9 µM.
Compound `O=c1cc(NCC2CCCO2)nc2c3ccccc3ccn12` (stereo not given) came in with an IC50 in test [3] greater than 10 µM.
Still for that read-out and setting: then `CN(CCO)c1cc(=O)n2ccc3ccccc3c2n1`, with greater than 10 µM; and `O=c1cc(N(CCO)Cc2ccccc2)nc2c3ccccc3ccn12`, with greater than 10 µM; and `O=c1cc(N2CCNCC2)oc2c1ccc1ccccc12`, with greater than 10 µM.
`O=c1cc(N2CCCC2)nc2c3ccccc3ccn12`: in test [3], the IC50 came out at 6.68 µM. This lies in the single-digit micromolar range.
Still for that read-out and setting: under `O=c1cc(N2CCOCC2)nc2ccccn12` stands 2 µM.
Same read-out and setting: then `O=c1cc(NCCOc2ccccc2Br)oc2c1ccc1ccccc12`, with greater than 10 µM.
Still for that read-out and setting: under `O=c1cc(N2CCOCC2)oc2c3c(ccc12)CCCC3` stands 0.36 µM; under `O=c1cc(N2CCSCC2)nc2c3ccccc3ccn12`, 1.69 µM.
As to `O=c1cc(N2CCOCC2)nc2c3ccccc3ccn12`, the IC50 in test [3] was 0.28 µM; in test [4], greater than 100 µM; in test [5] it was 5.3 µM; in test [1], greater than 100 µM; in test [2], greater than 100 µM.
Compound `Nc1ccc(-c2cc(=O)c3ccc4ccccc4c3o2)cc1` returned an IC50 in test [3] of 7.7 µM.
Same read-out and setting: under `CN1CCN(c2cc(=O)n3ccc4ccccc4c3n2)CC1` stands greater than 10 µM; under `CC1CN(c2cc(=O)c3ccc4ccccc4c3o2)CC(C)O1` (stereo not given), 4.14 µM; under `CC1CCC(C)N(c2cc(=O)n3ccc4ccccc4c3n2)C1` (stereo not given), greater than 10 µM.
Still for that read-out and setting: under `O=c1cc(N2CCOCC2)c2cc(Cl)ccc2o1` stands 3.27 µM.
In test [3], `Cc1cccc2c(=O)cc(N3CCOCC3)oc12` came in with a half-inhibitory concentration (IC50) of 1.65 µM.
With `O=c1cc(N2CCSCC2)c2cc3ccccc3cc2o1`, half-maximal inhibition in test [3] (IC50) required 5.15 µM.
Same read-out and setting: under `CCC1CN(c2cc(=O)n3ccc4ccccc4c3n2)CCO1` (stereo not given) stands greater than 10 µM; under `O=c1cc(N2CCOC(CO)C2)nc2c3ccccc3ccn12` (stereo not given), greater than 10 µM.
In the case of `O=c1cc(N2CCCC2)oc2c1ccc1ccccc12`, the IC50 in test [3] amounted to 6.17 µM.
The same measure, in the same setting: then `COc1cccc2oc(=O)cc(N3CCOCC3)c12`, with greater than 10 µM; and `O=c1cc(-c2ccc([N+](=O)[O-])cc2)oc2c1ccc1ccccc12`, with greater than 10 µM; and `OCCOCC/N=c1\cc(O)c2ccc3ccccc3c2o1`, with greater than 10 µM.
The same measure, in the same setting: under `O=c1cc(N2CC[C@@H](O)C2)nc2c3ccccc3ccn12` stands 6.49 µM.
Same read-out and setting: under `O=c1cc(N(CCO)CCO)nc2c3ccccc3ccn12` stands greater than 10 µM.
For the compound `CN(CC(O)c1ccccc1)c1cc(=O)n2ccc3ccccc3c2n1` (stereo not given), half-maximal inhibition in test [3] (IC50) was put at 10.5 µM.
The same measure, in the same setting: then `O=c1cc(N2CCC[C@H](CO)C2)oc2c1ccc1ccccc12`, with greater than 10 µM.
On the same count and under the same terms, under `O=c1cc(-c2ccc(F)cc2)oc2c1ccc1ccccc12` stands greater than 10 µM; under `O=c1cc(N2CCSCC2)oc2c1ccc1ccccc12`, 1.38 µM.
Still for that read-out and setting: then `O=c1cc(N2CC=CC2)nc2c3ccccc3ccn12`, with 2.81 µM; and `Cc1ccc2oc(=O)cc(N3CCOCC3)c2c1`, with 5.35 µM; and `O=c1cc(-c2ccccc2F)oc2c1ccc1ccccc12`, with 8.59 µM.
The compound `O=c1cc(N2CCCOCC2)oc2c1ccc1ccccc12` yielded an IC50 in test [3] of 2.01 µM.
On the same count and under the same terms, then `O=c1cc(N2CCOCC2)c2ccccc2o1`, with 4.82 µM.
The same measure, in the same setting: under `O=c1cc(N2CCCCC2)oc2c1ccc1ccccc12` stands 3.81 µM; under `O=c1cc(-c2cccc(Cl)c2)oc2c1ccc1ccccc12`, greater than 10 µM.
As for `O=c1cc(N2CCOCC2)oc2ccc(-c3ccccc3)cc12`, the half-maximal inhibitory concentration (IC50) in test [3] was determined as 2.24 µM.
Same read-out and setting: then `Cc1cccc2c(N3CCOCC3)cc(=O)oc12`, with 8.05 µM; and `Nc1ccccc1-c1cc(=O)c2ccc3ccccc3c2o1`, with greater than 10 µM; and `O=c1cc(NCC(O)c2cccc(O)c2)nc2c3ccccc3ccn12` (stereo not given), with greater than 10 µM.
The same measure, in the same setting: under `O=c1cc(-c2ccc(Cl)cc2)oc2c1ccc1ccccc12` stands greater than 10 µM; under `O=c1cc(NCC2CCCO2)oc2c1ccc1ccccc12` (stereo not given), greater than 10 µM.
The same measure, in the same setting: under `O=c1cc(-c2ccccc2[N+](=O)[O-])oc2c1ccc1ccccc12` stands greater than 10 µM; under `O=c1cc(N2CC[S+]([O-])CC2)oc2c(-c3ccccc3)cccc12`, 5.71 µM.
As for `CC1CN(c2cc(=O)c3ccc4ccccc4c3o2)CCO1` (stereo not given), the IC50 is 2.4 µM in test [4], 4.8 µM in test [5], greater than 100 µM in test [1] and greater than 100 µM in test [2].
Consider `O=c1cc(N2C[C@H]3C[C@@H]2CO3)oc2c1ccc1ccccc12`, for which, in test [3], the IC50 is 3.19 µM.
Same read-out and setting: then `O=c1cc(-c2cccc(F)c2)oc2c1ccc1ccccc12`, with 5.71 µM; and `CN1CCN(c2cc(=O)c3ccc4ccccc4c3o2)CC1`, with greater than 10 µM; and `COc1cccc2c(=O)cc(N3CCOCC3)oc12`, with 1.2 µM.
On the same count and under the same terms, then `O=c1cc(-c2ccccc2)oc2c1ccc1ccccc12` [ALPHA-NAPHTHOFLAVONE], with 4.98 µM; and `O=c1cc(-c2ccccc2)oc2ccccc12` [FLAVONE], with greater than 10 µM.
As to `O=c1cc(N2CCOCC2)oc2c(-c3ccccc3)cccc12` [LY-294002], the IC50 in test [6] and in test [7] was greater than 100 µM each time.
